# Reference: ChEMBL document CHEMBL4813967, “Tackling resistance in chronic myeloid leukemia: Novel cell death modulators with improved efficacy” (Eur J Med Chem, 2021)
# Columns and labels:
# COS-7 [1] = experiment: Cytotoxicity against African green monkey COS7 cells assessed as cell viability at 10 uM incubated for 72 hrs by MTT assay; conditions: chlorocebus aethiops, cos-7, 72 h
# COS-7 [2] = experiment: Cytotoxicity against African green monkey COS7 cells assessed as cell viability at 10 uM incubated for 72 hrs by MTT assay; type: cell-based; conditions: chlorocebus aethiops, cos-7, 72 h
# How it was run: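 COS-7 cells in DMEM with 10% FCS and L-glutamine, no antibiotics or phenol red. Seeded 2×10^3/well in triplicate, grown 24 h, then compound added at 10 µM final and incubated 72 h. Modified MTT (tetrazolium) metabolic-activity readout by absorbance. DMSO control set to 100%; DMSO ≤0.1%. Mean + SD of ≥3 experiments, triplicate determinations.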
# K562 [3] = experiment: Induction of cell sensitization to imatinib in imatinib-resistant human K562 cells assessed as cell death at 5 uM incubated for 72 hrs in presence of 1 uM imatinib by PI staining based flow cytometry (reference value: 19%); type: functional
# [4] = target: T1, Peroxisome proliferator-activated receptor gamma (Homo sapiens, UniProt P37231); experiment: Agonist activity at Gal4-fused human PPARgamma transfected in African green monkey COS7 cells co-transfected with pGal5-TK-pGL3 and pRenilla-CMV assessed as receptor transactivation at 10 uM incubated for 39 hrs by dual luciferase reporter gene assay relative to piaglitazone; type: cell-based; conditions: COS-7, human, read-out: max activation
# T1 sequence (P37231 whole entry): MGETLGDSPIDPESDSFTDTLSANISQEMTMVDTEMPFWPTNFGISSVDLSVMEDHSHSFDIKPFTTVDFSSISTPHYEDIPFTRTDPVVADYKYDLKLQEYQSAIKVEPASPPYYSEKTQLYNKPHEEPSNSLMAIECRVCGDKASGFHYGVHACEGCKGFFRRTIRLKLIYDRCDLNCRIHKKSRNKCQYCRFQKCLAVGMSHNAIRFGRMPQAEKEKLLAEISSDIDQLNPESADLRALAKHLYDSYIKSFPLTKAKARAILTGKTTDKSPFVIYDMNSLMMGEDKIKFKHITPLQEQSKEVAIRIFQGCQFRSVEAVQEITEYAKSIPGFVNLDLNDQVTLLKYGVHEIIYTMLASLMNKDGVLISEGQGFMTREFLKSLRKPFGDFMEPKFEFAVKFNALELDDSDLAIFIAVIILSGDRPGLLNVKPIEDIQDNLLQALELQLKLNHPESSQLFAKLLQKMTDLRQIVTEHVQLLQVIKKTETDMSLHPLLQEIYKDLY
# How it was run: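 COS-7 cells (10^4/well, triplicates) grown 24 h, then transiently transfected with pGal5-TK-pGL3 (90 ng), pGal4-hPPARγDEF (9 ng) and pRenilla-CMV (3 ng). Compound added 7 h later, incubation 39 h. Cells lysed by freezing at -80 °C overnight plus lysis buffer. Firefly luciferase normalised to Renilla. Activity at 10 µM expressed relative to pioglitazone at 10 µM (100%). Mean ± SD of ≥3 experiments.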
# [5] = Cytotoxicity against human HS5 cells assessed as cell death at 5 uM incubated for 72 hrs in presence of imatinib by PI staining based flow cytometry; conditions: hs5, 72 h
# How it was run: (§1)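 HS-5 stromal cells in DMEM with 10% FCS, 5% CO2, 37 °C. Seeded 0.5×10^5/well, given compound (5 µM) alone or with imatinib, and incubated 72 h. Cells stained with PI/Triton X-100 for 2 h at 4 °C. Dead cells counted by flow cytometry as sub-G1 nuclei. DMSO vehicle control included.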
# [6] = Cytotoxicity against human HS5 cells assessed as cell death at 5 uM incubated for 72 hrs by PI staining based flow cytometry; conditions: hs5, 72 h
# How it was run: as §1
# K562 [7] = experiment: Induction of cell sensitization to imatinib in imatinib-resistant human K562 cells assessed as cell death at 10 uM incubated for 72 hrs in presence of 1 uM imatinib by PI staining based flow cytometry (reference value: 19%); type: functional
# K562 [8] = experiment: Cytotoxicity against imatinib-resistant human K562 cells assessed as cell death at 5 uM incubated for 72 hrs by propidium iodide staining based flow cytometry; conditions: k562, 72 h
# How it was run: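 K562-resistant cells, a doxorubicin-resistant K562 subclone (KD225), grown in RPMI 1640 with 10% FCS. Seeded 2×10^5/well and exposed 72 h to compound alone or with 1 µM imatinib. PI/Triton X-100 staining 2 h at 4 °C; flow cytometry scoring sub-G1 nuclei as dead cells. DMSO vehicle (≤0.1%) controls. Mean ± SEM of ≥3 experiments.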
# [9] = Modulation of STAT5 expression in imatinib-resistant human K562 cells assessed as STAT5 level at 5 uM measured after 6 hrs by Jess Simple Western immunoassay (reference value: 100%); type: functional
# How it was run: (§2)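 K562-resistant (doxorubicin-resistant KD225) cells treated 6 h with compound at 5 µM, alone or with 1 µM imatinib, against a DMSO control. Total protein extracts analysed by capillary Jess Simple Western. STAT5 antibody 10 µg/ml with 0.2 mg/ml lysate; pSTAT5 (Y694/699) antibody 20 µg/ml with 2 mg/ml lysate. GAPDH (0.4 µg/ml) as loading reference; HRP anti-rabbit secondary.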
# [10] = target: T2, Signal transducer and activator of transcription 5A (Homo sapiens) (UniProt P42229); experiment: Inhibition of STAT5 phosphorylation at Y694/699 residue in imatinib-resistant human K562 cells assessed as phosphorylated STAT5 level at 5 uM incubated for 6 hrs by Jess Simple Western immunoassay (reference value: 100%); type: cell-based; parameters: scale not given: the % may be the effect or the level left
# T2 sequence (whole entry): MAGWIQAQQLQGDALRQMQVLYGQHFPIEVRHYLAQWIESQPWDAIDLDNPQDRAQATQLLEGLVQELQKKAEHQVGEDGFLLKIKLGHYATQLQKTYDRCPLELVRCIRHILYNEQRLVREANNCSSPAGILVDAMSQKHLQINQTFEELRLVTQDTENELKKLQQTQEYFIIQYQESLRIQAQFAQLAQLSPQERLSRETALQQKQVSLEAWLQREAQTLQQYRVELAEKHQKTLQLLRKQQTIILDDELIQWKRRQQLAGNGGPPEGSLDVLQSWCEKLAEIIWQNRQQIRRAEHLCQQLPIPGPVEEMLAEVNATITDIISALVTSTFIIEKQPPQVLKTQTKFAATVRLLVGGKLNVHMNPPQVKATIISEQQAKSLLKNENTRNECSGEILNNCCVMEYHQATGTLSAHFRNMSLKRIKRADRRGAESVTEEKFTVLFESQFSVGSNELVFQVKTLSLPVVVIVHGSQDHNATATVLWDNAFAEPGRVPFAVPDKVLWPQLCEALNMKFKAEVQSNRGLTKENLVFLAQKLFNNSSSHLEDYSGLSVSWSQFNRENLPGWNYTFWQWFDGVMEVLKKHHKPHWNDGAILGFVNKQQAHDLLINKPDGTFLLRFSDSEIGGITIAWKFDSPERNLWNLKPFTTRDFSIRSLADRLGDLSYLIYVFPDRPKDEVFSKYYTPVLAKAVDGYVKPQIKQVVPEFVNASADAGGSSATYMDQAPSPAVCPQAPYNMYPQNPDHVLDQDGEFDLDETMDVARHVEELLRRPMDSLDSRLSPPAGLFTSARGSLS
# How it was run: as §2
# [11] = Modulation of STAT5 expression in imatinib-resistant human K562 cells assessed as STAT5 level at 5 uM measured after 6 hrs in presence of imatinib by Jess Simple Western immunoassay (reference value: 100%); type: functional
# [12] = target: T2, Signal transducer and activator of transcription 5A (Homo sapiens); experiment: Inhibition of STAT5 phosphorylation at Y694/699 residue in imatinib-resistant human K562 cells assessed as phosphorylated STAT5 level at 5 uM incubated for 6 hrs in presence of imatinib by Jess Simple Western immunoassay (reference value: 100%); type: cell-based; parameters: scale not given: the % may be the effect or the level left
Compound,Activity (COS-7 [1]),Activity (COS-7 [2]),Activity (K562 [3]),Emax at 10 µM [4],Activity [5],Activity [6],Activity (K562 [7]),Activity (K562 [8]),Activity [9],Activity [10],Activity [11],Activity [12]
CCCc1nc2c(C)cccc2n1Cc1ccc(-c2ccccc2C(=O)OC)cc1,Non-Toxic,Non-Toxic,40%,13.8%,Non-Toxic,Non-Toxic,>85%,<= 20%,,,,
CCCc1nc2ccc(Br)cc2n1Cc1ccc(-c2ccccc2C(=O)OC)cc1,,,,,,,63%,,,,,
CCCc1nc2c(N)cccc2n1Cc1ccc(-c2ccccc2C(=O)OC)cc1,Non-Toxic,Non-Toxic,26%,0.11%,Non-Toxic,Non-Toxic,,<= 20%,,,,
CCCc1nc2c(N)cccc2n1Cc1ccc(-c2ccccc2C#N)cc1,Non-Toxic,Non-Toxic,28%,43%,Non-Toxic,Non-Toxic,,<= 20%,,,,
CCCc1nc2ccccc2n1Cc1ccc(-c2ccccc2C#N)cc1,Non-Toxic,Non-Toxic,50%,64.5%,Non-Toxic,Non-Toxic,>85%,<= 20%,98%,78%,96%,3%
CCCc1nc2c(Br)cccc2n1Cc1ccc(-c2ccccc2C#N)cc1,Non-Toxic,Non-Toxic,>76%,41.1%,Non-Toxic,Non-Toxic,>85%,<= 20%,107%,90%,103%,4%
CCCc1nc2c([N+](=O)[O-])cccc2n1Cc1ccc(-c2ccccc2C(=O)OC)cc1,Non-Toxic,Non-Toxic,57%,15%,Non-Toxic,Non-Toxic,>85%,<= 20%,,,,
CCCc1nc2c(F)cccc2n1Cc1ccc(-c2ccccc2C#N)cc1,Non-Toxic,Non-Toxic,50%,76%,Non-Toxic,Non-Toxic,>85%,<= 20%,105%,89%,96%,1%
CCCc1nc2c(Cl)cccc2n1Cc1ccc(-c2ccccc2C(=O)OC)cc1,Non-Toxic,Non-Toxic,57%,22.2%,Non-Toxic,Non-Toxic,>85%,<= 20%,103%,87%,101%,3%
CCCc1nc2c(OC)cccc2n1Cc1ccc(-c2ccccc2C#N)cc1,Non-Toxic,Non-Toxic,50%,45.9%,Non-Toxic,Non-Toxic,>85%,<= 20%,,,,
CCCc1nc2c(Cl)cccc2n1Cc1ccc(-c2ccccc2C#N)cc1,Non-Toxic,Non-Toxic,50%,68.4%,Non-Toxic,Non-Toxic,>85%,<= 20%,107%,81%,109%,12%
CCCc1nc2c(OC)cccc2n1Cc1ccc(-c2ccccc2C(=O)OC)cc1,Non-Toxic,Non-Toxic,57%,20.7%,Non-Toxic,Non-Toxic,>85%,<= 20%,,,,
CCCc1nc2c(Br)cccc2n1Cc1ccc(-c2ccccc2C(=O)OC)cc1,Non-Toxic,Non-Toxic,26%,11.6%,Non-Toxic,Non-Toxic,66%,<= 20%,103%,89%,116%,27%
CCCc1nc2cc(Br)ccc2n1Cc1ccc(-c2ccccc2C(=O)OC)cc1,,,,,,,31%,,,,,
CCCc1nc2c(C)cccc2n1Cc1ccc(-c2ccccc2C#N)cc1,Non-Toxic,Non-Toxic,50%,32.2%,Non-Toxic,Non-Toxic,>85%,<= 20%,,,,
CCCc1nc2c([N+](=O)[O-])cccc2n1Cc1ccc(-c2ccccc2C#N)cc1,Non-Toxic,Non-Toxic,50%,37.9%,Non-Toxic,Non-Toxic,>85%,<= 20%,,,,
